# Many of the other results were omitted from the sample, so hits are more common in it than they were.
# PostGolgi yeast = growth inhibition of a yeast mutant, post-Golgi transport screen | AID 739 | 0.9% of 98,000 active | inhibition, % at 10 µM | post-Golgi transport phenotypic cell assay;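 also: yeast cells grown in 1536-well plates; yeast grown about 18 h at 30C before absorbance read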
# Yeast lifespan up = yeast lifespan extension; S. cerevisiae growth with nicotinamide, OD615; deaD strain in restrictive glucose medium; inhibition of the nicotinamide effect, % at 10 µM; 0.68% of 130,000 active;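 active = inhibition above a set limit, placed 3 SD over the median of all compounds, cut at about 26% in these data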;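 also: 0% = nicotinamide-treated wells and 100% = cells grown without nicotinamide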
#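 Test system – modified budding yeast, DeaD strain · Compound – single dose 10 µM compound, 0.25% DMSO · Times – culture preincubation 4 h, compound exposure 48 h, both 30 °C · Detection – optical density (absorbance) at 615 nm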
# Yeast growth inh = yeast BB579 growth reduction in restrictive medium; 0.51% of 140,000 active; inhibition, % at 10 µM; S. cerevisiae BB579 growth, OD615, 48 h;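 active = inhibition above a set limit, 3 SD over the mean compound inhibition, cut at about 44% in these data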
#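 System: Saccharomyces cerevisiae DeaD strain BB579, replicative lifespan model yeast | Buffer or medium: Restrictive glucose-based CSMM-D medium | Times: 4 h preincubation and 48 h exposure at 30 °C | Detection: OD615 turbidity measurement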
# PostGolgi ctrl = inhibits growth of the yeast control strain. efflux-deficient yeast background strain, growth absorbance A615, 16 h. inhibition, % at 10 µM. 5% of 98,000 active
# * = called active by the depositor; x = not tested or not shown. Rule as the data show it, unless noted: active = inhibition above about 30%; inactive = the rest.
SMILES,PostGolgi yeast,Yeast lifespan up,Yeast growth inh,PostGolgi ctrl
CCc1ccc2oc(-c3cc(N=Cc4cccc(OC)c4O)ccc3O)nc2c1,9,-8,-50,33*
COC(=O)c1ccc(NC(=O)NS(=O)(=O)c2ccc(C)cc2)cc1,18,-6,-24,-3
O=C(OCC(F)(F)C(F)F)c1ccccc1C(=O)Oc1ccc(F)cc1F,-4,-12,-23,0
CS(=O)(=O)N1CCN(c2ccccc2F)CC1,7,-10,3,31*
CN1C(C)(C)CC(=NOC(=O)c2ccccc2)CC1(C)C,4,-1,-11,5
COc1ccc(-c2nc(-c3ccc4c(c3)OCO4)[nH]c2-c2ccc(OC)cc2)cc1,x,-5,-35,x
Cc1ccc(NC(=O)c2cc([N+](=O)[O-])ccc2NCc2cccnc2)cc1Cl,22,-3,-19,31*
O=C(c1cc2ccccc2o1)N1CCN(c2ccccc2Cl)CC1,1,-11,-81,40*
Cc1cc(C)c(C#N)c(Sc2nnnn2-c2ccccc2)n1,0,-5,-14,9
Cc1cccc(OCCN2CSC(=S)N(C)C2)c1,7,8,67*,7
Cc1ccccc1OCc1nnc(SCC(=O)NCc2ccccc2)n1C,-6,-8,-43,14
CN1CCN(C(c2ccccc2)c2nnnn2Cc2ccccc2)CC1 (configuration not stated),x,x,-30,x
Clc1ccc(-c2nnc(NC3=NCCCCC3)o2)cc1,-9,-17,-10,30*
O=C(NCc1ccccn1)c1cc(S(=O)(=O)N2CCN(c3ccccc3)CC2)ccc1Cl,17,-7,-60,4
CC(C)c1ccc2oc(=O)cc(CN3CCN(c4ccc(F)cc4)CC3)c2c1,5,-6,-27,33*
CC(C)(CNC(=S)NCCc1ccccc1)CNC(=S)NCCc1ccccc1,x,-5,73*,x
CNC(=O)Nc1cccc(C(F)(F)F)c1,10,-4,-37,15
O=C(COC(=O)C1(c2ccccc2)CC1)N1CCN(c2ccc(F)cc2)CC1,-3,-10,-50,-1
CCn1c(SCC(=O)NCC(=O)Nc2ccc(F)cc2)nnc1-c1ccncc1,-2,-8,8,35*
CC(CN1CCCCC1)OC(=O)C(C)(c1ccccc1)c1ccccc1 (configuration not stated),0,6,-43,2
Cc1ccc(N=C(NO)c2nonc2N)cc1,-3,-3,-31,41*
O=C(Nc1cccc(-c2nnc(-c3ccco3)o2)c1)C(c1ccccc1)c1ccccc1,-4,-13,-77,13
O=C(OCc1ccc2c(c1)OCO2)c1cccc(S(=O)(=O)N2CCCCC2)c1,-5,1,-27,38*
Cc1ccc(S(=O)(=O)c2c(N)n(/N=C/c3ccco3)c3nc4ccccc4nc23)cc1,9,-8,-54,41*
Oc1c(Br)cc(Cl)cc1C=Nc1ccccc1Br,x,16,65*,x
SMILES,PostGolgi yeast,Yeast lifespan up,Yeast growth inh,PostGolgi ctrl
Cc1noc(C)c1CSc1nnnn1-c1ccc(Cl)cc1,18,-22,-43,30*
Cc1sc(NC(=O)c2ccco2)nc1-c1ccc2c(c1)CC(C)N2C(=O)C1CC1 (configuration not stated),3,-22,-55,33*
COc1cc(/C=C/C(=O)C2C(=O)C=C(C)OC2=O)cc(OC)c1O (configuration not stated),x,64*,-9,x
CCOC(=O)C1CCCN(C(=S)Nc2cc(C)cc(C)c2)C1 (configuration not stated),4,-7,-22,1
COc1cc(OC)c(C#N)c(S(=O)Cc2ccccc2)c1 (configuration not stated),13,2,-12,36*
COc1cccc(-n2nnnc2SCC(=O)NC2CCCC2)c1,-2,0,-41,9
O=C(c1cn(-c2ccccc2)nc1-c1cccs1)N1CCN(c2ccc(F)cc2)CC1,-6,-19,-29,48*
CCOc1ccccc1N/C=C/C(=O)C(C)(C)C,-18,-15,-2,33*
Cc1ccc(Nc2c([N+](=O)[O-])ccc3c2=NC2(CCCCC2)N=3)cc1,-7,-4,-53,8
COc1ccccc1-c1cc(C(=O)N/N=C/c2ccc(C)s2)c2ccccc2n1,10,-10,-45,92*
Cn1ncc(C#N)c1/N=C/N(Cc1ccccc1)Cc1ccccc1,2,-28,-41,35*
COC(=O)c1ccc(CSc2nc3ccccc3c(=O)n2CC(C)C)o1,-1,-13,-42,27
CN(c1ccc(Cl)cc1)c1cc(=O)n(C)c2ccccc12,1,-8,23,64*
CCn1c(-c2c[nH]c3ccccc23)n[nH]c1=S,40*,-12,5,0
CC(C)CC(=O)NC(=S)Nc1ccc(S(=O)(=O)Nc2nccs2)cc1,x,0,-22,x
c1ccc2c(c1)oc1c(N3CCOCC3)ncnc12,-15,-14,56*,7
Cn1c(=O)[nH]c(=O)c2c1nc(NCCCO)n2CCCc1ccccc1,14,-10,-14,-2
COCCNC(=O)C1CC(c2cccc(OC)c2)=NO1 (configuration not stated),8,-4,9,37*
Cc1sc(NC(=O)c2ccco2)nc1-c1ccccc1,4,-15,8,21
CC(=O)c1ccc(N2CCN(C(=O)c3ccc(Br)cc3)CC2)c(F)c1,87*,0,39,54*
COc1ccc(C(=O)NN(C)c2nc(-c3ccccc3)nnc2C(F)(F)F)cc1,2,-11,-25,35*
COc1ccc(OC)c(NC(=O)CSc2nnc(Cn3nnc4ccccc43)n2C)c1,-4,-19,-1,15
COc1ccc(N(C(=O)C(C)C)S(=O)(=O)c2ccc(Cl)cc2)cc1,-3,51*,-50,24
Cc1cc(C)c2c(=O)[nH]c(SCC(=O)N(C)C)nc2n1,36*,-24,-10,17
CCOc1ccccc1OCCNC1CCCC1,x,10,-22,x
SMILES,PostGolgi yeast,Yeast lifespan up,Yeast growth inh,PostGolgi ctrl
S=C1NC2=C(CCC/C2=C\c2ccccc2)C(c2ccccc2)N1 (configuration not stated),x,-2,-31,x
CSc1nc2nccc(-c3ccc(Oc4ccccc4)cc3)n2n1,-1,-3,-26,33*
Cc1ccc(C)n1-n1cnc2sc3c(c2c1=O)CCC3,-2,-5,-14,5
CC(C)(C)n1nnnc1C(c1cccs1)N1CCN(c2ccccc2)CC1 (configuration not stated),8,-4,-67,36*
COc1ccc(NC(=S)NNC(=O)Cn2nc(C(F)F)cc2C(F)F)cc1,x,1,-7,x
O=C(CC(=O)N/N=C\c1c(Cl)cccc1Cl)NCc1ccccc1,-2,-12,-13,5
Cc1nc(N2CCOCC2)c2oc3ccccc3c2n1,3,-18,-20,12
CCN1/C(=C/c2ccc3cccc(C)c3[n+]2CC)Sc2ccccc21,1,-13,96*,98*
Cc1c2c(nc3c(C(=O)NC4CCCCC4C)cnn13)CCCC2 (configuration not stated),-2,10,-36,56*
